Laboratory results from PubChem BioAssay.
Calls of active or inactive are those of the source. Unless noted, no stated cut-off is given here; in the data, active means inhibition above about 30%; inactive means the rest.

Tests used:
[1] = Her2 expression decrease, cell viability multiplex – SKBR3 breast tumor cells, AlphaScreen, ATP viability, primary screen (AID 461;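 active means Her2 level under about 52% in both replicate screens, with viability over 70% of control, limit read from the data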;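 on Her2 level: lower value means less Her2 protein in the cells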;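 on viability: percent of carrier control wells set as 100% viability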); details: SKBR3 Her2 protein level, 18-24 h, measured here: SKBR3 viability, ATP luminescence, at 10 µM
[2] = target: Receptor tyrosine-protein kinase erbB-2 (Homo sapiens) (UniProt P04626); test: as above; details: 18-24 h, at 10 µM, stronger effect = lower value
Chain of Receptor tyrosine-protein kinase erbB-2 (Homo sapiens) (P04626 whole entry, looked up): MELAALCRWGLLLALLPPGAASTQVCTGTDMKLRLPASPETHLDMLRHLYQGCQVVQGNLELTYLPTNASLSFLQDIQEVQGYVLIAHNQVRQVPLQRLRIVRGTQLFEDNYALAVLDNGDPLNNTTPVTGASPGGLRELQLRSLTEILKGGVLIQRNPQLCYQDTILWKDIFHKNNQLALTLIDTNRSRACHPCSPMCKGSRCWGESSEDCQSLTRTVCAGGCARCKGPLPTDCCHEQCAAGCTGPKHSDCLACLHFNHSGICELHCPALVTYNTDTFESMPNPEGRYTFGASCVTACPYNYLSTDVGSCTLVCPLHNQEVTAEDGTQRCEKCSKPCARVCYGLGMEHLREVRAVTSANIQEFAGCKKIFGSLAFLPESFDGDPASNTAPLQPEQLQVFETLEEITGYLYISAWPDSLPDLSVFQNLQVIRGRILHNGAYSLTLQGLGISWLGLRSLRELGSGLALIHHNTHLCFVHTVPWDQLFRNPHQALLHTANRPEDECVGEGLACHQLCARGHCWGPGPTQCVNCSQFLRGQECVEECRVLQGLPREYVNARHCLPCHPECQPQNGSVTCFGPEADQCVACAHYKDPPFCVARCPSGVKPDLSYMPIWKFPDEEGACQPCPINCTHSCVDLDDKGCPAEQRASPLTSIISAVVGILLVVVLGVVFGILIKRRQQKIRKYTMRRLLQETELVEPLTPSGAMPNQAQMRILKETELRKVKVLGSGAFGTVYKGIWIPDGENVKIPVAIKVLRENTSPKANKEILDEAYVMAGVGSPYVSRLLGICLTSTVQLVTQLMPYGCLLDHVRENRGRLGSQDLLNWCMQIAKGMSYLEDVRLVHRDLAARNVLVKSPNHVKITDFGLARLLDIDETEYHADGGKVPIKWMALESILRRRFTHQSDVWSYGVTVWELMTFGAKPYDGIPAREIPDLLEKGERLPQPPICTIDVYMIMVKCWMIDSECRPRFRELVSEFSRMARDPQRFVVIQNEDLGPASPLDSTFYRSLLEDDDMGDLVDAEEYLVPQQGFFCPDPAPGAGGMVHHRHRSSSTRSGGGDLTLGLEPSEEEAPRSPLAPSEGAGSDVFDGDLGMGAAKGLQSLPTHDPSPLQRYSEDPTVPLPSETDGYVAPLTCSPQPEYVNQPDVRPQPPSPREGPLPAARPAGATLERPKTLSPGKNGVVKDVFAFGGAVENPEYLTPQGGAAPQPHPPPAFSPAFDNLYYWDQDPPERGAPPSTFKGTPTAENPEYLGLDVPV

[3] = reduced viability of SK-BR-3 breast cancer cells – cell-based, 24 h, human, pilot screen (AID 572;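 active means viability at or below 10% of carrier control in both of two separate runs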;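 further: compound exposure lasted between 18 and 24 h rather than exactly 24 h; 100% = carrier-treated control wells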); details: SK-BR-3 viability, CellTiter-Glo luminescence, at 10 µM, stronger effect = lower value
[4] = HUVEC growth inhibition – cell-based, human, primary screen (AID 575;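 active means viability at or below 30% in both replicate assays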;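 further: 100% = median of untreated cell wells with 0.1% DMSO on each plate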); details: HUVEC proliferation, CellTiter-Glo luminescence, 72 h; at 10 µM; stronger effect = lower value
Outline: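 System: primary human umbilical vein endothelial cells; Quantity: 1250 endothelial cells in each well; Buffer or medium: supplemented EBM, 2% fetal bovine serum; Doses: one dose, 10 µM final, 0.1% DMSO; Incubation: 72 h compound incubation; Technique: ATP-based CellTiter-Glo luminescent read; Evaluation: percent of median DMSO-control luminescence; Controls: vehicle and MePR control wells.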

[5] = H69AR cell proliferation blockers – human, duplicate replicates, primary screen (AID 580;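 active means viability at or under a set limit in both replicates, limit being median viability minus 3 SD, cut at about 48% in these data, passing the limit was not always enough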;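 further: 100% = mean luminescence of untreated wells and 0% = no signal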); details: H69AR lung tumor cells viability, ATP luminescence, 72 h; at 10 µM; stronger effect = lower value
[6] = MRP1 drug-resistance reversers in H69AR cells – cell-based, doxorubicin co-treatment, pilot screen (AID 601;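 active means viability loss from added drug above about 55%, and viability with drug at most 40%, in both replicates, limit read from the data, passing the limit was not always enough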); details: CellTiter-Glo, 72 h, at 10 µM; for differential viability (reversal): stronger effect = higher value
[7] = yeast transport mutant growth inhibition pilot in 384-well plates, post-Golgi transport modulator project (AID 636; in the data active means inhibition above about 31%); details: absorbance 615 nm, about 18 h, stronger effect = higher value
[8] = growth suppression of yeast trafficking mutant, preliminary HTS, modulators of trafficking downstream of Golgi apparatus project, 1536-format plate, OD 615 nm (AID 637); details: yeast transport mutant growth, absorbance 615 nm, 18 h; stronger effect = higher value
[9] = H69AR cells + 2 uM doxorubicin, measured here: viability with 2 uM doxorubicin, stronger effect = lower value
[10] = H69AR cells, compound alone cytotoxicity

| Compound | viability [1] [%] | Her2 level [2] | viability [3] | viability [4] | viability [5] | differential viability (reversal) ([6]; H69AR cells + 2 uM doxorubicin) | viability [6, 9] [%] | viability [6, 10] [%] | inhibition [7] | inhibition [8] |
| --- | --- | --- | --- | --- | --- | --- | --- | --- | --- | --- |
| Cc1ccc(NC2=NC(c3ccccc3)n3c(nc(C)cc3=O)N2)cc1 (stereo not given) | 86.5 | 82% (inactive) | 86.5% (inactive) | 93.5% (inactive) | 88.5% (inactive) | 11.3% (inactive) | 77.2 | 88.5 | -2.11% (inactive) | 2.55% (inactive) |
| CCn1c(SCC(=O)Nc2nc(C)cs2)nnc1-c1ccco1 | 106 | 87.5% (inactive) | 106% (inactive) | 110% (inactive) | 92% (inactive) | 4.38% (inactive) | 87.7 | 92 | -3.33% (inactive) | -2% (inactive) |
| COC(=O)c1ccc(NC(=O)C2CC(=O)N(c3cc(C)ccc3C)C2)cc1 (stereo not given) | 97 | 99.5% (inactive) | 97% (inactive) | 96.3% (inactive) | 89.8% (inactive) | 3.6% (inactive) | 86.2 | 89.8 | -1.76% (inactive) | 13.7% (inactive) |
| Cc1nc2ccccn2c1P(=O)(N1CCCCC1)N1CCCCC1 | 92.5 | 112% (inactive) | 92.5% (inactive) | 117% (inactive) | 91% (inactive) | 1.72% (inactive) | 89.3 | 91 | -2.93% (inactive) | 0% (inactive) |
| CCSc1nnc(NC(=O)C(CC)(C(F)(F)F)C(F)(F)F)s1 | 79.5 | 120% (inactive) | 79.5% (inactive) | 68.9% (inactive) | 74% (inactive) | 0.58% (inactive) | 73.4 | 74 | 0.41% (inactive) | 33.3% (active) |
| Cc1ccc(C2Nc3ccccc3-c3nc4ccccc4n32)o1 (stereo not given) | 97 | 89.5% (inactive) | 97% (inactive) | 54.4% (inactive) | 38.3% (active) | -18.1% (inactive) | 56.4 | 38.3 | -1.37% (inactive) | 4.44% (inactive) |
| Cc1cc(C)nc(SCC(=O)Nc2ncc3c(n2)CCCC3=O)n1 | 98.5 | 93.5% (inactive) | 98.5% (inactive) | 99% (inactive) | 112% (inactive) | 12.5% (inactive) | 99.3 | 112 | -1.17% (inactive) | -4.13% (inactive) |
| O=C(NCCN1CCOCC1)c1ccc2c(c1)N(Cc1ccccc1)C(=O)CS2 | 89.5 | 111% (inactive) | 89.5% (inactive) | 97.8% (inactive) | 99.4% (inactive) | 4.81% (inactive) | 94.6 | 99.4 | 0.67% (inactive) | -0.32% (inactive) |
| COc1ccccc1N1CC(O)=C(c2nc3ccccc3c(=O)[nH]2)C1=N | 116 | 72% (inactive) | 116% (inactive) | 102% (inactive) | 71.7% (inactive) | -13.9% (inactive) | 85.7 | 71.7 | -4.05% (inactive) | 1.59% (inactive) |
| Cc1ccnc(NC(=O)CCC(=O)N(CC(=O)NC(C)(C)C)C2CCCC2)c1 | 108 | 99.5% (inactive) | 108% (inactive) | 92.7% (inactive) | 93.2% (inactive) | 0.62% (inactive) | 92.6 | 93.2 | -4.94% (inactive) | 5.56% (inactive) |
| CCn1c(NCc2ccc(N(C)C)cc2)nc2ccccc21 | 84.5 | 87.5% (inactive) | 84.5% (inactive) | 101% (inactive) | 97.9% (inactive) | 11.2% (inactive) | 86.7 | 97.9 | -2.03% (inactive) | -1.5% (inactive) |
| CCCc1c(O)nc(SCC(=O)NCCc2ccc(OC)c(OC)c2)[nH]c1=O | 95 | 93.5% (inactive) | 95% (inactive) | 84.6% (inactive) | 104% (inactive) | -0.29% (inactive) | 104 | 104 | -4.53% (inactive) | -2.26% (inactive) |
| CCn1c(SCC(=O)Nc2nccs2)nnc1-c1ccncc1 | 101 | 63.5% (inactive) | 101% (inactive) | 87% (inactive) | 84.8% (inactive) | -2.34% (inactive) | 87.1 | 84.8 | -2.11% (inactive) | 2.7% (inactive) |
| CCCCNS(=O)(=O)c1ccc(OC)c2ncccc12 | 102 | 108% (inactive) | 102% (inactive) | 102% (inactive) | 90% (inactive) | 0.295% (inactive) | 89.7 | 90 | -4.32% (inactive) | -3.33% (inactive) |
| CC1(C)NC(=O)N(CNc2cc(Cl)ccc2Cl)C1=O | 104 | 87.5% (inactive) | 104% (inactive) | 85.7% (inactive) | 96.4% (inactive) | 0.94% (inactive) | 95.5 | 96.4 | -3.55% (inactive) | -1.82% (inactive) |
| Cc1ccc(NC2=NC3(CCCCC3)N=C(N)N2)c(C)c1 | 114 | 96% (inactive) | 114% (inactive) | 87.9% (inactive) | 102% (inactive) | 18.6% (inactive) | 83.9 | 102 | 2.16% (inactive) | -5.87% (inactive) |
| Cc1ccc(NC(=O)CSc2nnc(CSc3nc(C)cc(C)n3)n2Cc2ccco2)c(C)c1 | 88 | 96% (inactive) | 88% (inactive) | 96.9% (inactive) | 80.8% (inactive) | 16.1% (inactive) | 64.7 | 80.8 | 0.8% (inactive) | -6.72% (inactive) |
| O=C(CN1C(=O)CCSc2ccccc21)Nc1ccc(F)cc1 | 94 | 112% (inactive) | 94% (inactive) | 97.6% (inactive) | 98.5% (inactive) | 1.06% (inactive) | 97.5 | 98.5 | 3.29% (inactive) | 0.16% (inactive) |
| O=C(C1CC1)N1CCC(c2nc(-c3ccc(S(=O)(=O)NCC4CCCO4)cc3)no2)CC1 (stereo not given) | 74.5 | 114% (inactive) | 74.5% (inactive) | 54.7% (inactive) | 90.6% (inactive) | -9.35% (inactive) | 99.9 | 90.6 | 0.41% (inactive) | -0.82% (inactive) |
| Cc1ccc(C)c(N2CCN(C(=O)CCCn3c(=S)[nH]c4cc5c(cc4c3=O)OCO5)CC2)c1 | 73.5 | 88.5% (inactive) | 73.5% (inactive) | 62.5% (inactive) | 94% (inactive) | 4.74% (inactive) | 89.2 | 94 | -3.38% (inactive) | -0.33% (inactive) |
| CCN(Cc1nc2ccccc2c(=O)[nH]1)Cc1nc2cc(OC)c(OC)cc2c(=O)[nH]1 | 88.5 | 114% (inactive) | 88.5% (inactive) | 99.5% (inactive) | 89.8% (inactive) | -2.33% (inactive) | 92.1 | 89.8 | 0.54% (inactive) | 9.83% (inactive) |
| O=C(O)CCC1(C(=O)O)OCCc2ccccc21 (stereo not given) | 112 | 83% (inactive) | 112% (inactive) | 107% (inactive) | 97.5% (inactive) | 7.12% (inactive) | 90.3 | 97.5 | -5.54% (inactive) | 2.86% (inactive) |
| Cc1ccc(NC(=O)Cn2cccc2)cc1Cl | 94 | 85% (inactive) | 94% (inactive) | 98.5% (inactive) | 96.3% (inactive) | 17.9% (inactive) | 78.5 | 96.3 | -5.95% (inactive) | -3.67% (inactive) |
| O=c1cc(CSc2ccccn2)c2ccccc2[nH]1 | 91.5 | 76% (inactive) | 91.5% (inactive) | 85.2% (inactive) | 93.1% (inactive) | 8.09% (inactive) | 85.1 | 93.1 | -4.46% (inactive) | 4.13% (inactive) |
| COC(=O)c1cccc(S(=O)(=O)N2CCN(c3nc4ccccc4s3)CC2)c1 | 83 | 92.5% (inactive) | 83% (inactive) | 87.8% (inactive) | 81% (inactive) | 8.71% (inactive) | 72.3 | 81 | 0.67% (inactive) | -2.42% (inactive) |
| COc1cccc(-c2nc(CS(=O)CC(=O)NCCCOC(C)C)c(C)o2)c1 (stereo not given) | 102 | 108% (inactive) | 102% (inactive) | 118% (inactive) | 101% (inactive) | 6.34% (inactive) | 95.1 | 101 | -1.6% (inactive) | -6.94% (inactive) |
| O=C(NC1CCS(=O)(=O)C1)c1c(NC(=O)C2COc3ccccc3O2)sc2c1CCCC2 (stereo not given) | 67 | 69.5% (inactive) | 67% (inactive) | 45.3% (inactive) | 38.3% (active) | 2.25% (inactive) | 36 | 38.3 | -4.67% (inactive) | -1.61% (inactive) |
| CC(=O)c1c(C)nn(CC(O)COc2ccc3c(c2)CCC3)c1C (stereo not given) | 93.5 | 105% (inactive) | 93.5% (inactive) | 94.4% (inactive) | 87.4% (inactive) | 3.44% (inactive) | 83.9 | 87.4 | 1.33% (inactive) | -6.03% (inactive) |
